Test results taken from ChEMBL document CHEMBL1629705, “PSI-7851, a pronucleotide of beta-D-2'-deoxy-2'-fluoro-2'-C-methyluridine monophosphate, is a potent and pan-genotype inhibitor of hepatitis C virus replication” (Antimicrob Agents Chemother, 2010).
Activity calls are given as the source filed them. The rule behind the calls is not given here.

Experiments:
[1] = tested on: Hepatitis C virus; experiment: Antiviral activity against Hepatitis C virus isolate Con1 harboring Btat protein assessed as viral RNA level by quantitative real-time PCR; format: functional, organism-based, Hepacivirus hominis
[2] = tested on: Hepatitis C virus; experiment: Antiviral activity against Hepatitis C virus H77 harboring Htat protein assessed as viral RNA level by quantitative real-time PCR; format: functional, organism-based, Hepacivirus hominis; details: genotype 1a H77
[3] = tested on: Hepatitis C virus; experiment: Antiviral activity against Hepatitis C virus JFH1 assessed as viral RNA level by quantitative real-time PCR; format: functional, organism-based, Hepacivirus hominis; details: JFH-1
[4] = tested on: Yellow fever virus; experiment: Antiviral activity against Yellow fever virus 17D by neutral red assay; format: functional
[5] = tested on: Influenza A virus; experiment: Antiviral activity against Influenza A virus (A/Brisbane/10/2007(H3N2)) infected in HFF by neutral red assay; format: functional, organism-based
[6] = tested on: Hepatitis B virus; experiment: Antiviral activity against Hepatitis B virus infected in human HepAD38 cells by quantitative real-time PCR; format: functional, organism-based
[7] = Cytotoxicity against human HuH7 cells assessed as effect on cellular GAPDH RNA level after 8 days by quantitative real-time PCR; format: cell-based, Huh-7
[8] = Cytotoxicity against human BxPC3 cells assessed as effect on cellular GAPDH RNA level after 8 days by quantitative real-time PCR; format: cell-based, BXPC-3
[9] = Cytotoxicity against HFF; format: cell-based; details: human, HFF cells
[10] = Cytotoxicity against human HeLaP4 cells; format: cell-based
[11] = tested on: CCRF-CEM; experiment: Mitochondrial toxicity in human CEM cells assessed as effect on mitochondrial cytochrome c oxidase subunit 2 gene level up to 100 uM after 14 days by quantitative real-time PCR assay; format: cell-based; details: 336 h
Procedure, shortened: (§1)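 HepG2 or CEM cells incubated 14 days with compound up to 100 μM, ddC as control. Medium and compound replenished on days 7 and 11. Mitochondrial COXII gene and nuclear rDNA measured by multiplex quantitative RT-PCR.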

[12] = tested on: CCRF-CEM; experiment: Cytotoxicity against human CEM cells assessed as effect on ribosome RNA gene level at up to 100 uM after 14 days by quantitative real-time PCR assay; format: cell-based; details: 336 h; procedure, shortened: as §1
[13] = Cytotoxicity against human CEM cells; format: cell-based; details: CEM (CCRF-CEM) cells
Procedure, shortened: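 Cells treated 8 days with compound serially diluted from 100 μM in DMSO-containing medium, gemcitabine (1 μM) or DMSO control. Viability by MTS-type tetrazolium assay, absorbance at 490 nm with medium-only blanks. Value derived by comparison with DMSO control wells.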

[14] = Cytotoxicity against human myeloid progenitor cells after 14 to 16 days by colony formation assay; format: cell-based
Procedure, shortened: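 Normal human bone marrow erythroid and myeloid progenitors, 2 × 10^4 cells per culture in methylcellulose with rh-SCF 50 ng/ml, rh-IL-3 10 ng/ml, rh-GM-CSF 10 ng/ml and rh-EPO 3 U/ml. Compound up to 50 μM, DMSO control 0.1%, 14–16 days.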

[15] = tested on: Hepatitis C virus; experiment: Antiviral activity against Hepatitis C virus harboring wild-type NS5B infected in human HuH7 cells by luciferase-based replicon assay; format: functional, Hepacivirus hominis; details: Huh-7
[16] = tested on: Hepatitis C virus; experiment: Antiviral activity against Hepatitis C virus harboring NS5B polymerase S282T mutant gene infected in human HuH7 cells by luciferase-based replicon assay; format: functional, Hepacivirus hominis; details: Huh-7
[17] = tested on: Hepatitis C virus; experiment: Antiviral activity against Hepatitis C virus harboring NS5B polymerase S96T mutant gene infected in human lunet cells by luciferase-based replicon assay; format: functional, Hepacivirus hominis
Procedure, shortened: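 ET-lunet cells with the ET genotype 1b replicon, wild-type or S96T/N142T (ET replicon with these mutations electroporated into Lunet cells, selected in 0.2 mg/ml G418). 3,000 cells/well, 4 days with serially diluted compound. Firefly luciferase luminescence read-out; EC90 from dose–response.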

[18] = tested on: Hepatitis C virus; experiment: Selectivity ratio of EC90 for Hepatitis C virus harboring NS5B polymerase S96T mutant gene to EC90 for HCV harboring wild type NS5B polymerase; format: functional, Hepacivirus hominis
[19] = tested on: Hepatitis C virus; experiment: Antiviral activity against Hepatitis C virus assessed as log reduction in viral RNA at 0.1 uM after 3 weeks; format: functional, Hepacivirus hominis
Procedure, shortened: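 ET-lunet replicon cells seeded at 1 × 10^5/well without G418, treated at 0.1, 1 or 2 μM (final DMSO 0.5%). Passaged 1:3–1:4 every 3–4 days for 3 weeks with fresh compound. Then compound withdrawn and cells grown 3 more weeks in 0.25 mg/ml G418. HCV RNA by RT-PCR (ΔΔCt vs rRNA and DMSO controls, log change). Colonies fixed in formaldehyde and stained with crystal violet at 6 weeks.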

[20] = tested on: Hepatitis C virus; experiment: Antiviral activity against Hepatitis C virus assessed as inhibition of viral rebound at 1 uM after 3 weeks in presence of G418; format: functional, organism-based; details: Hepacivirus hominis
Procedure, shortened: (§2)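 ET-lunet replicon cells, 1 × 10^5/well, no G418, with compound at 0.1, 1 or 2 μM (final DMSO 0.5%). Passaged 1:3 or 1:4 every 3–4 days for 3 weeks with fresh compound, then 3 more weeks with 0.25 mg/ml G418 and no inhibitor. HCV RNA by RT-PCR normalized to rRNA (ΔΔCt vs DMSO) at each passage. Crystal violet colony staining at 6 weeks.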

[21] = tested on: Hepatitis C virus; experiment: Antiviral activity against Hepatitis C virus assessed as clearance of HCV from replicon cells at 2 uM; format: functional, organism-based; details: Hepacivirus hominis; procedure, shortened: as §2
[22] = Inhibition of Hepatitis C virus genotype 3a recombinant NS5B polymerase after 3 hrs by phosphor imaging; design: species or system Hepatitis C virus subtype 3a
Procedure, shortened: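 C-terminal Δ21-truncated NS5B: 1b Con1 and 2a JFH-1 expressed in E. coli; 3a and 4a cloned from patient serum. Mix: 1 μM each NTP, [α-32P]UTP, 20 ng/μl genotype 1b(−) IRES RNA template, 40 ng/μl enzyme, 1 mM MgCl2, 0.75 mM MnCl2, 2 mM DTT, 50 mM HEPES pH 7.5. Run at 27°C: 30 min (1b, 2a) or 3 h (3a, 4a). EDTA quench, products on membrane read by phosphorimager. Duplicates; IC50 calculated.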

[23] = molecular target: DNA polymerase beta (Homo sapiens, UniProt P06746); experiment: Inhibition of human DNA polymerase beta assessed as incorporation of [alpha-32P]dCTP up to 1mM preincubated for 30 mins by whatman DE81 paper binding assay
Procedure, shortened: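 Human DNA polymerase β at 18 μg/ml final, in 50 mM Tris pH 7.5, 50 mM NaCl, 5 mM MgCl2, activated calf thymus DNA and 20 μM each dNTP with [α-32P]dCTP. Triphosphate up to 1 mM. 37°C, stopped at 30 min with EDTA. Products quantified by DE81 paper binding; IC50 by nonlinear fit.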

[24] = molecular target: DNA-directed RNA polymerase II subunit RPB1 (Homo sapiens, UniProt P24928); experiment: Inhibition of human RNA polymerase 2
Procedure, shortened: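 In vitro transcription by HeLa nuclear extract from CMV immediate-early promoter DNA. Mix: 400 μM ATP, CTP and UTP, 16 μM GTP, [α-32P]GTP, 3 mM MgCl2, in 20 mM HEPES pH 7.9 buffer with KCl, EDTA, DTT and glycerol. Inhibitor up to 1 mM. 30°C for 60 min. RNA purified, run on 6% sequencing gel and quantified by phosphorimager.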

`CC(C)OC(=O)[C@H](C)NP(=O)(OC[C@H]1O[C@@H](n2ccc(=O)[nH]c2=O)[C@](C)(F)[C@@H]1O)Oc1ccccc1` (some centres not stated) gave an EC50 [1] of 0.09 µM, an EC90 [1] of 0.65 µM and an EC50 [2] of 0.43 µM. It also gave an EC90 [2] of 1.22 µM, an EC50 [3] of 0.18 µM and an EC90 [3] of 0.52 µM. For the same compound, the EC50 [4] was > 100 µM, the EC50 [5] was > 100 µM and the EC50 [6] was > 100 µM. For the same compound, the CC50 at 192 h [7] was > 100 µM, the CC50 at 192 h [8] was > 100 µM and the CC50 [9] was > 100 µM. The CC50 [10] was > 100 µM, the Activity [11] was “Non-toxic” and the Activity [12] was “Non-toxic”. For the same compound, the CC90 [13] was 28.5 µM, the CC50 [14] was > 50 µM and the EC90 [15] was 0.45 µM. It also gave an EC90 [16] of 7.4 µM, an EC90 [17] of 0.39 µM and a Selectivity ratio [18] of 0.66. For the same compound, the FC [19] was 0.58, the inhibition [20] was “Active” and the Activity [21] was “Active”.

In the case of `C[C@@]1(F)[C@H](O)[C@@H](COP(=O)(O)OP(=O)(O)OP(=O)(O)O)O[C@H]1n1ccc(=O)[nH]c1=O` [GS-461203], the IC50 [22] is reported as 0.7 µM, the IC50 [23] is reported as > 1000 µM and the IC50 [24] is reported as > 500 µM.
